Measured values from article PMC11471106 (Drug Design, Development and Therapy, 2024).

Test system: MCF-7 cells
Experiment: Inhibition of [125I]I-AM uptake into MCF-7 cells by blocking agents
Assay type: cell-based
Conditions: blocking agent at 1 mm
Summary of the method: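 Blocking uptake study in MCF-7 cells, cultured and given radiotracer as in the standard uptake assay (serum-free MEM + 0.2% BSA, 37 °C, gamma counting of lysate versus medium). Cells were treated separately with unlabelled parent compound, tamoxifen or 17β-estradiol, each at one stated concentration. Groups were compared by one-way ANOVA with Tukey's multiple comparison test.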

| SMILES | effect on uptake of [125I]I-AM into MCF-7 cells |
| --- | --- |
| C[C@]12CC[C@@H]3c4ccc(O)cc4CC[C@H]3[C@@H]1CC[C@@H]2O [estradiol, 17 β -estradiol] | not inhibited |
| CC/C(=C(\c1ccccc1)c1ccc(OCCN(C)C)cc1)c1ccccc1 [tamoxifen] | significantly inhibited |
